Reference: ChEMBL document CHEMBL2093137, “WHO-TDR NTD Screening”
≈ marks a conversion by molar mass, not a printed value.

Tests used:
[1] = system: Onchocerca ochengi; experiment: WHO-TDR: Onchocerciasis; format: functional; parameters: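 at 12.5 µM on microfilariae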
In short: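 Percent inhibition and IC50 describe activity against microfilariae of Onchocerca ochengi or Onchocerca lienalis, used as animal-pathogen substitutes for the human parasite. The compounds tested made up a 10,000-member diverse library from Life Chemicals.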

[2] = system: Trypanosoma brucei brucei; experiment: WHO-TDR: Human African Trypanosomiasis (HAT); format: functional, organism-based; conditions: Squib-427
In short: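 Values are IC50 figures for antiparasitic potency. They come from a whole-organism screen of 10,000 diverse Life Chemicals compounds against bloodstream-form Trypanosoma brucei (Squib 427 strain).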

[3] = system: Brugia malayi; experiment: WHO-TDR: Lymphatic Filariasis; format: functional; parameters: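 tested at 10 µM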
In short: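 The screening set was a 10,000-compound diverse library from Life Chemicals, filtered for drug-likeness and for reactive groups. It was run against Brugia malayi microfilariae as whole organisms, using previously published standard procedures. Reference drugs acted as positive controls, and activity is reported both as percent inhibition and as IC50.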

[4] = system: Trypanosoma cruzi; experiment: WHO-TDR: Chagas disease; format: functional, organism-based, Homo sapiens; conditions: MRC5
In short: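 Each IC50 reflects antiparasitic potency against intracellular amastigotes of Trypanosoma cruzi Tulahuen CL2 beta-galactosidase strain. These were cultured in MRC-5SV2 human lung fibroblasts and exposed to a 10,000-compound diverse Life Chemicals library screened according to published standard procedures with a reference drug as positive control.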

[5] = WHO-TDR: Cytotoxicity; format: toxicity, cell-based; conditions: human, MRC5 cells
[6] = system: Schistosoma mansoni; experiment: WHO-TDR: Schistosomiasis; format: functional; parameters: concentration or dose not given beside the values
In short: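 Percent inhibition and IC50 describe activity against whole Schistosoma mansoni worms of the Puerto Rican strain, tested as larvae and/or adults. The compounds screened were a diverse set of 10,000 from Life Chemicals, filtered for drug-likeness and reactive groups. Testing followed previously published standard procedures, with a reference drug as positive control.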

[7] = system: Leishmania infantum; experiment: WHO-TDR: Leishmaniasis; format: functional, organism-based, Mus musculus; conditions: Macrophage
In short: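 Values are IC50 figures for antiparasitic potency. They come from a whole-organism screen of a 10,000-compound diverse Life Chemicals library against Leishmania infantum MHOM/MA(BE)/67 amastigotes inside murine peritoneal macrophage host cells.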

[8] = system: Plasmodium falciparum K1; experiment: WHO-TDR: Malaria; format: functional, organism-based, Homo sapiens; conditions: Erythrocyte
In short: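 Values are IC50 figures for antiplasmodial potency. They come from a whole-organism screen of 10,000 diverse Life Chemicals compounds against Plasmodium falciparum K1 growing inside human red blood cells, run by previously published standard procedures.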

Structure (SMILES) | % Inhibition [1] [%] | IC50 [2] [µg/mL] | % Inhibition [3] [%] | IC50 [4] [µg/mL] | IC50 [5] [µg/mL] | % Inhibition [6] [%] | IC50 [7] [µg/mL] | IC50 [8] [µg/mL]
CCn1ccnc1N1CCN(C(=O)c2cccc(OC)c2OC)CC1 | 0 | > 11.4 | 0 | > 11.4 | > 11.4 | 8.3 | 0.37 (≈ 1.07 µM) | > 11.4
Cc1ccc(-n2ccnc2N2CCN(C(=O)c3ccc4ccccc4c3)CC2)cc1 | 100 | 4.21 (≈ 10.6 µM) | 0 | 2.67 (≈ 6.73 µM) | 2.65 (≈ 6.67 µM) | 8.3 | 2.56 (≈ 6.45 µM) | 4.25 (≈ 10.7 µM)
Cc1ccc(-n2ccnc2N2CCN(C(=O)/C=C\c3ccccc3)CC2)cc1 | 100 | 4.07 (≈ 10.9 µM) | 0 | 3.88 (≈ 10.4 µM) | > 12.3 | 25 | > 12.3 | 6.82 (≈ 18.3 µM)
COc1ccccc1C(=O)N1CCN(c2nccn2-c2ccccc2F)CC1 | 100 | > 12.5 | 0 | > 12.5 | > 12.5 | 25 | > 12.5 | > 12.5
COc1cc(OC)cc(C(=O)N2CCN(c3nccn3-c3cccc(Cl)c3)CC2)c1 | 100 | 4.5 (≈ 10.5 µM) | 0 | 4.18 (≈ 9.78 µM) | > 13.9 | 0 | 4.5 (≈ 10.5 µM) | 6.13 (≈ 14.4 µM)
O=C(c1ccc(F)c(F)c1)N1CCN(c2nccn2-c2cccc(Cl)c2)CC1 | 100 | 3.83 (≈ 9.51 µM) | 0 | 11.4 (≈ 28.2 µM) | > 13.2 | 0 | 4.27 (≈ 10.6 µM) | > 13.2
COc1cccc(OCC(=O)N2CCN(c3nccn3-c3cccc(Cl)c3)CC2)c1 | 0 | 4.61 (≈ 10.8 µM) | 0 | 9.15 (≈ 21.4 µM) | > 13.9 | 0 | 0.45 (≈ 1.05 µM) | 12.2 (≈ 28.5 µM)
COc1ccc(CC(=O)N2CCN(c3nccn3-c3cccc(Cl)c3)CC2)cc1OC | 0 | > 14.3 | 0 | > 14.3 | > 14.3 | 16.7 | 0.464 (≈ 1.05 µM) | > 14.3
O=C(Cc1cccs1)N1CCN(c2nccn2-c2cccc(Cl)c2)CC1 | 50 | 4.77 (≈ 12.3 µM) | 0 | 7.14 (≈ 18.5 µM) | > 12.7 | 0 | 0.411 (≈ 1.06 µM) | 12 (≈ 31.1 µM)
Cn1ccnc1N1CCN(CC(=O)Nc2ccccc2C(F)(F)F)CC1 | 0 | > 11 | 0 | > 11 | > 11 | 0 | 0.357 (≈ 0.972 µM) | > 11
Cn1ccnc1N1CCN(CC(=O)Nc2ccc(OC(F)(F)F)cc2)CC1 | 50 | 5.13 (≈ 13.4 µM) | 0 | > 11.5 | > 11.5 | 0 | 0.372 (≈ 0.97 µM) | > 11.5
CCn1ccnc1N1CCN(CC(=O)NC2CCCCC2)CC1 | 0 | > 11.8 | 0 | > 11.8 | > 11.8 | 0 | 0.381 (≈ 1.19 µM) | > 11.8
CCn1ccnc1N1CCN(CC(=O)NCc2ccc(C)cc2)CC1 | 0 | > 12.4 | 0 | > 12.4 | > 12.4 | 0 | 0.402 (≈ 1.18 µM) | > 12.4
Cc1ccc(NC(=O)CN2CCN(c3nccn3-c3ccccc3F)CC2)cc1 | 100 | 5.48 (≈ 13.9 µM) | 0 | 11.2 (≈ 28.6 µM) | > 11.8 | 0 | > 11.8 | 6.19 (≈ 15.7 µM)
O=C(CN1CCN(c2nccn2-c2cccc(Cl)c2)CC1)N1CCc2ccccc21 | 75 | 4.69 (≈ 11.1 µM) | 0 | 5.05 (≈ 12 µM) | 14.2 (≈ 33.6 µM) | 0 | 0.481 (≈ 1.14 µM) | 7.54 (≈ 17.9 µM)
O=C(CN1CCN(c2nccn2-c2cccc(Cl)c2)CC1)Nc1ccc(F)cc1F | 100 | 4.79 (≈ 11.1 µM) | 0 | 4.67 (≈ 10.8 µM) | > 15.1 | 0 | 4.9 (≈ 11.4 µM) | 12.6 (≈ 29.2 µM)
O=C(Nc1ccc2c(c1)N(C(=O)c1cccs1)CC2)c1cc2ccccc2oc1=O | 0 | > 12.5 | 0 | > 12.5 | > 12.5 | 16.7 | 0.404 (≈ 0.97 µM) | > 12.5
CC(C)(C)C(=O)N1CCc2ccc(NC(=O)Cc3cccs3)cc21 | 50 | > 10.3 | 0 | 4.11 (≈ 12 µM) | > 10.3 | 0 | 0.333 (≈ 0.972 µM) | > 10.3
COc1cc(C(=O)Nc2ccc3c(c2)N(C(=O)c2ccco2)CC3)cc(OC)c1OC | 100 | > 12.7 | 0 | > 12.7 | 2.08 (≈ 4.91 µM) | 16.7 | > 12.7 | 11.5 (≈ 27.1 µM)
O=C(Nc1ccc2c(c1)N(C(=O)C1CCCO1)CC2)c1ccco1 (stereo not drawn) | 0 | > 9.79 | 0 | > 9.79 | > 9.79 | 0 | 0.317 (≈ 0.971 µM) | > 9.79
CC(=O)N1CCc2ccc(NC(=O)c3ccc(F)c(F)c3)cc21 | 75 | > 9.49 | 0 | 2.93 (≈ 9.25 µM) | > 9.49 | 8.3 | 0.307 (≈ 0.971 µM) | > 9.49
CC(=O)N1CCc2ccc(NC(=O)c3ccc(C(C)(C)C)cc3)cc21 | 0 | > 10.1 | 0 | 0.3 (≈ 0.892 µM) | > 10.1 | 16.7 | > 10.1 | > 10.1
CCn1nc(C)cc1C(=O)N1CCN(c2nc3c(C)ccc(C)c3s2)CC1 | 100 | > 11.5 | 0 | > 11.5 | > 11.5 | 16.7 | > 11.5 | > 11.5
COc1ccc(Cl)cc1NC(=O)CSc1ccc(NC(=O)C2CC2)nn1 | 100 | > 11.8 | 0 | > 11.8 | > 11.8 | 33.3 | > 11.8 | > 11.8
CCn1ccc(C(=O)Nc2ccc3nc(SC)sc3c2)n1 | 100 | > 9.55 | 0 | > 9.55 | > 9.55 | 0 | > 9.55 | 0.955 (≈ 3 µM)
CCn1ccc(C(=O)Nc2nc(C(C)(C)C)cs2)n1 | 100 | > 8.35 | 0 | > 8.35 | > 8.35 | 16.7 | > 8.35 | > 8.35
